From ChEMBL document CHEMBL1212762, “In vivo activity of ceftobiprole in murine skin infections due to Staphylococcus aureus and Pseudomonas aeruginosa” (Antimicrob Agents Chemother, 2010) come the findings set out here.

Data set [1] concerns Staphylococcus aureus. As to the kind of experiment: Antimicrobial activity against methicillin-susceptible Staphylococcus aureus Smith OC 4172 infected immunocompetent SKH1 mouse assessed as lesion volume at 1.6 mg/kg/day, sc measured after 48 hrs postinfection (reference value: 1181 mm3). The conditions noted are these: route subcutaneous.
Data set [2] in a line: Protein binding in mouse plasma. The data set is classed as ADME, cell-free. The conditions noted are these: read-out: PPB (converted).
The subject of data set [3] is Staphylococcus aureus. The experiment in a line: Antimicrobial activity against methicillin-resistant Staphylococcus aureus OC 8525 infected immunocompetent SKH1 mouse assessed as lesion volume at 1.6 mg/kg/day, sc measured after 48 hrs postinfection (reference value: 1535 mm3). The conditions noted are these: route subcutaneous.
A short description of data set [4]: Tmax in immunocompetent SKH1 mouse plasma at 50 mg/kg, sc. The class given is ADME, organism-based. Further details: dose 50 mg/kg, route subcutaneous. In a few lines: (§1)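 Female SKH1 hairless mice, immunocompetent or cyclophosphamide-neutropenic, infected s.c. with MRSA OC 8525 or P. aeruginosa OC 4354 on the Cytodex beads (left flank), sterile beads on the right. Single dose 24 h later: s.c. at the nape, or linezolid 50 mg/kg oral. Plasma and skin (DMSO homogenate) sampled over time, HPLC with diode array.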

For data set [5], the system named is Staphylococcus aureus. As to the kind of experiment: Antimicrobial activity against methicillin-susceptible Staphylococcus aureus Smith OC 4172 infected immunocompetent SKH1 mouse assessed as lesion volume at 100 mg/kg/day, sc measured after 48 hrs postinfection (reference value: 1181 mm3). To be noted: route subcutaneous.
In data set [6] the test system is Plasma. As to the kind of experiment: fAUC (0-infinity) in immunocompetent SKH1 mouse plasma at 50 mg/kg, sc. The class given is ADME, organism-based. The arrangement: dose 50 mg/kg, route subcutaneous. The conditions noted are these: in vivo. In a few lines:
as §1

Data set [7] in a line: Ratio of fAUC to MIC in Staphylococcus aureus OC 8525 infected sc dosed SKH1 mouse. The class given is functional. The gist of the method: (§2)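 Free-drug plasma AUC, converted from μg·min/ml to μg·h/ml, divided by the MIC of the infecting S. aureus strain.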
The subject of data set [8] is Staphylococcus aureus. As to the kind of experiment: Antimicrobial activity against methicillin-resistant Staphylococcus aureus OC 8525 infected immunocompetent SKH1 mouse assessed as lesion volume at 100 mg/kg/day, sc measured after 48 hrs postinfection (reference value: 1535 mm3). To be noted: route subcutaneous.
For data set [9], the system named is Staphylococcus aureus. As to the kind of experiment: Antimicrobial activity against methicillin-susceptible Staphylococcus aureus Smith OC 4172 infected immunocompetent SKH1 mouse assessed as lesion volume at 6.2 mg/kg/day, sc measured after 48 hrs postinfection (reference value: 1181 mm3). To be noted: route subcutaneous.
The subject of data set [10] is Plasma. The experiment in a line: fCmax in immunocompetent SKH1 mouse plasma at 50 mg/kg, sc. The data set is classed as ADME, organism-based. The arrangement: dose 50 mg/kg, route subcutaneous. The conditions noted are these: in vivo. The gist of the method: as §1
Data set [11] can be described thus: Half life in immunocompetent SKH1 mouse plasma at 50 mg/kg, sc. The arrangement: dose 50 mg/kg, route subcutaneous. The class given is ADME, organism-based.
Data set [12] has as its system Staphylococcus aureus. As to the kind of experiment: Antimicrobial activity against methicillin-resistant Staphylococcus aureus OC 8525 infected immunocompetent SKH1 mouse assessed as lesion volume at 25 mg/kg/day, sc measured after 48 hrs postinfection (reference value: 1535 mm3). The conditions noted are these: route subcutaneous.
Data set [13] deals with Staphylococcus aureus. As to the kind of experiment: Antimicrobial activity against methicillin-resistant Staphylococcus aureus OC 8525 infected immunocompetent SKH1 mouse assessed as lesion volume at 6.2 mg/kg/day, sc measured after 48 hrs postinfection (reference value: 1535 mm3). The conditions noted are these: route subcutaneous.
Data set [14] in a line: Ratio of fAUC to MIC in Staphylococcus aureus OC 4172 infected sc dosed SKH1 mouse. The data set is classed as functional. In a few lines: as §2
Data set [15] relates to Staphylococcus aureus. The experiment in a line: Antimicrobial activity against methicillin-susceptible Staphylococcus aureus Smith OC 4172 infected immunocompetent SKH1 mouse assessed as lesion volume at 25 mg/kg/day, sc measured after 48 hrs postinfection (reference value: 1181 mm3). To be noted: route subcutaneous.
Data set [16] can be described thus: Half life in immunocompetent SKH1 mouse plasma at 50 mg/kg, po. The class given is ADME, organism-based. Further details: dose 50 mg/kg, route oral. In a few lines:
as §1

Data set [17] relates to Plasma. The experiment in a line: fCmax in immunocompetent SKH1 mouse plasma at 50 mg/kg, po. The data set is classed as ADME, organism-based. Further details: dose 50 mg/kg, route oral. The conditions noted are these: in vivo. The gist of the method: as §1
Data set [18] can be described thus: Tmax in immunocompetent SKH1 mouse plasma at 50 mg/kg, po. The arrangement: dose 50 mg/kg, route oral. The class given is ADME, organism-based. In a few lines:
as §1

Data set [19] relates to Plasma. The experiment in a line: fAUC (0-infinity) in immunocompetent SKH1 mouse plasma at 50 mg/kg, po. The data set is classed as ADME, organism-based. The arrangement: dose 50 mg/kg, route oral. To be noted: in vivo. In a few lines:
as §1

For the molecule `CN[C@H](CC(C)C)C(=O)N[C@H]1C(=O)N[C@@H](CC(N)=O)C(=O)N[C@H]2C(=O)N[C@H]3C(=O)N[C@H](C(=O)N[C@H](C(=O)O)c4cc(O)cc(O)c4-c4cc3ccc4O)[C@H](O)c3ccc(c(Cl)c3)Oc3cc2cc(c3O[C@@H]2O[C@H](CO)[C@@H](O)[C@H](O)[C@H]2O[C@H]2C[C@](C)(N)[C@H](O)[C@H](C)O2)Oc2ccc(cc2Cl)[C@H]1O` [VANCOMYCIN], the Activity is 1386 mm3 in the data set on Staphylococcus aureus [1]; 1637 mm3 in the data set on Staphylococcus aureus [3]; 437 mm3 in the data set with Staphylococcus aureus [5]; 606 mm3 in the data set with Staphylococcus aureus [8]; 1211 mm3 in the data set with Staphylococcus aureus [9]; 927 mm3 in the data set on Staphylococcus aureus [12]. For the same molecule, the Activity is recorded as 1392 mm3 in the data set with Staphylococcus aureus [13] and 916 mm3 in the data set with Staphylococcus aureus [15]. For the same molecule, the fraction unbound in data set [2] is 0.75. Besides, the Tmax in data set [4] was 10 min. In addition, the fAUC in the data set on Plasma [6] was determined as 2070 µg·min/mL. Besides, the fAUC/MIC in data set [7] and in data set [14] was 2070 each time. Moreover, the fCmax in the data set with Plasma [10] amounted to 40 µg/mL. The molecule further showed a half-life in data set [11] of 22 min.
In data set [16], `CC(=O)NC[C@H]1CN(c2ccc(N3CCOCC3)c(F)c2)C(=O)O1` [LINEZOLID] yielded a half-life of 102 min. For the same molecule, the Activity in the data set on Staphylococcus aureus [1] is on record as 1407 mm3; in the data set on Staphylococcus aureus [3], 1644 mm3; in the data set with Staphylococcus aureus [8] it was 858 mm3; in the data set with Staphylococcus aureus [9], 1234 mm3; with Staphylococcus aureus [12], 932 mm3; in the data set with Staphylococcus aureus [13] it was 1277 mm3. The Activity in the data set with Staphylococcus aureus [15] amounted to 1018 mm3. Further, in data set [2], the fraction unbound was 0.68. In addition, the fCmax in the data set on Plasma [17] was 14 µg/mL. In addition, in data set [18], the Tmax was 30 min. Besides, the figures for the fAUC/MIC in data set [7] and in [14] were 449 and 898, respectively. In the data set with Plasma [19], this molecule registered a fAUC of 1795 µg·min/mL.

What is called Tmax is the time at which the peak concentration occurs. As usually defined, the half-life is the time in which the quantity being followed falls by half. Read a high half-life as slow loss.
